Results gathered from unrelated publications.
HDAC7: Histone deacetylase 7 (HDAC7, Homo sapiens, UniProt Q8WUI4)
CSNK1A1: Casein kinase I isoform alpha (CSNK1A1, Homo sapiens, UniProt P48729)
SLC22A12: Solute carrier family 22 member 12 (SLC22A12, Homo sapiens, UniProt Q96S37)
PLA2G6: 85/88 kDa calcium-independent phospholipase A2 (PLA2G6, Homo sapiens, UniProt O60733)
HDAC10: Polyamine deacetylase HDAC10 (HDAC10, Homo sapiens, UniProt Q969S8)

SMILES	target	test	conditions	IC50
O=C(NO)c1ccc(Cn2cnc3c(Nc4ccc(Cl)cc4)ncnc32)cc1	HDAC7	enzyme activity, inhibitor		48 nM
Fc1ccc(-c2nc3cc(C4CC4)ccn3c2-c2ccncc2)cc1	CSNK1A1	enzyme activity, inhibitor, ADP detection		910 nM
NC(=O)c1nnn(Cc2cc(Cl)c(C(=O)c3ccc(Cl)cc3)c(Cl)c2)c1N	Cannabinoid receptor 2 (CNR2, Homo sapiens, UniProt P34972)	cAMP, antagonist		3780 nM
CCc1oc2cc(F)ccc2c1C(=O)c1cc(Br)c(O)c(Br)c1	SLC22A12	transporter uptake, inhibitor, radiometric	oocytes	18 nM
c1ccc(Cc2[nH]nc(-c3ccccn3)c2-c2ccnc3ccccc23)cc1	CSNK1A1	enzyme activity, inhibitor, ADP detection		3500 nM
O=C(NS(=O)(=O)C1CC1)c1cc2ccccc2n1Cc1ccc(C2CC2)c2ccccc12	SLC22A12	transporter uptake, inhibitor, radiometric		5800 nM
Oc1ccn2nc(-c3ccc(F)cc3)c(-c3ccncc3)c2c1	CSNK1A1	enzyme activity, inhibitor, ADP detection		840 nM
Cc1ncc(-c2cc3cc(-c4c(C)ccc(O)c4C)cnc3[nH]2)cn1	Membrane-associated tyrosine- and threonine-specific cdc2-inhibitory kinase (PKMYT1, Homo sapiens, UniProt Q99640)	cell-free assay, TR-FRET		19 nM
O=C(CCCCCCCCO)C(F)(F)F	PLA2G6	enzyme activity, inhibitor		12700 nM
c1ccc(-c2n[nH]cc2-c2ccncn2)nc1	CSNK1A1	enzyme activity, inhibitor, ADP detection		> 30000 nM
O=C1CCC(c2ccc(OCC(=O)OCCCCc3cn(CCCCCCN4CCc5c(c6ccccc6n5Cc5ccc(C(=O)NO)cc5)C4)nn3)cc2)C(=O)N1 (centres unmarked)	HDAC10	enzyme activity, inhibitor, fluorescence		15 nM
c1ccc(-c2occc2-c2ccnc3ccccc23)nc1	CSNK1A1	enzyme activity, inhibitor, ADP detection		> 30000 nM
COc1ccc(N(Cc2csc(-c3ccc(Br)cc3)n2)C(=O)CCCCCC(=O)NO)cc1	HDAC7	enzyme activity, inhibitor		> 10000 nM
O=C(COc1ccc(C2CCC(=O)NC2=O)cc1)NCCCCCCN1CCc2c(c3ccccc3n2Cc2ccc(C(=O)NO)cc2)C1 (centres unmarked)	HDAC10	enzyme activity, inhibitor, fluorescence		23 nM
O=C(c1ccc(OCCN2CCCCC2)cc1)c1c(-c2ccc(O)cc2)sc2cc(O)ccc12	Angiotensin-converting enzyme (Mus musculus, UniProt P09470)	enzyme activity, inhibitor		88600 nM
Fc1ccc(-c2nn3cccc(F)c3c2-c2ccncc2)cc1	CSNK1A1	enzyme activity, inhibitor, ADP detection		5500 nM
O=C(O)/C=C/c1nccc2c3ccccc3n(Cc3ccc(Br)c4ccccc34)c12	SLC22A12	transporter uptake, inhibitor, radiometric		3020 nM
CN(CCCCCCNC(=O)COc1ccc(C2CCC(=O)NC2=O)cc1)Cc1cn(Cc2ccc(C(=O)NO)cc2)c2ccccc12 (centres unmarked)	HDAC10	enzyme activity, inhibitor, fluorescence		12 nM
Fc1ccc(-c2nn3cc(F)ccc3c2-c2ccncc2)cc1	CSNK1A1	enzyme activity, inhibitor, ADP detection		2400 nM
COc1ccc(N(Cc2csc(-c3ccc(C)cc3)n2)C(=O)CCCCCC(=O)NO)cc1	HDAC7	enzyme activity, inhibitor		> 10000 nM
COc1ccn2nc(-c3ccc(F)cc3)c(-c3ccncc3)c2c1	CSNK1A1	enzyme activity, inhibitor, ADP detection		2100 nM
O=C(CCCCc1ccc(CO)cc1)C(F)(F)C(F)(F)F	PLA2G6	enzyme activity, inhibitor		630 nM
N#Cc1ccn2nc(-c3ccc(F)cc3)c(-c3ccncc3)c2c1	CSNK1A1	enzyme activity, inhibitor, ADP detection		730 nM
O=C(O)CCc1nccc2c3ccccc3n(Cc3ccc(Br)c4ccccc34)c12	SLC22A12	transporter uptake, inhibitor, radiometric		13800 nM
Cn1cc(-c2ccnc3ccccc23)c(-c2ccccn2)n1	CSNK1A1	enzyme activity, inhibitor, ADP detection		1500 nM
Cc1cc(N)c2ccccc2[n+]1CCCCCCCCCC[n+]1c(C)cc(N)c2ccccc21	Solute carrier family 22 member 2 (SLC22A2, Homo sapiens, UniProt O15244)	transporter uptake, inhibitor, fluorescence		88.2 nM
COc1c(Cl)cccc1Nc1c(-c2ccncc2OC[C@@H]2COCCO2)[nH]c2c1C(=O)NCC2	Epithelial discoidin domain-containing receptor 1 (DDR1, Homo sapiens, UniProt Q08345)	ligand displacement, TR-FRET		110 nM
c1ccc(Cn2cc(-c3ccnc4ccccc34)c(-c3ccccn3)n2)cc1	CSNK1A1	enzyme activity, inhibitor, ADP detection		5900 nM
Cc1ccc(S(=O)(=O)NC(=O)c2cc3ccccc3n2Cc2ccc(C3CC3)c3ccccc23)cc1	SLC22A12	transporter uptake, inhibitor, radiometric		14000 nM
